From PubChem BioAssay
Compounds with a hit are over-represented: about 1.6% of the library has one in this group of screens.
Apaf1 inhib: blocks human Apaf-1 apoptosome activity | inhibition, % at 20 µM | hit rate 0.71% among 330,000 | reconstituted apoptosome caspase-3 activity, DEVD-Rh110 fluorescence; active means inhibition of at least 40% at 20 µM;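 further: plate controls were DMSO wells for no effect and DEVD-CHO caspase inhibitor wells for full effect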
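Material: reconstituted apoptosome with Apaf-1, cytochrome c, caspase-9, procaspase-3, dATP. Technique: Rh110 fluorescence intensity. Buffer or medium: pH 7.5 Hepes buffer with CHAPS, BSA, DTT. Times: 30 min plus 50 min, RT.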
UBC13 inh: human UBC13 polyubiquitination inhibition; P61088; UBC13 polyubiquitin chain formation, TR-FRET; inhibition, % at 20 µM; hit rate 0.47% among 330,000; in the data active means inhibition above about 45%, passing the limit was not always enough
FID counter: displaces DNA intercalator in HCV helicase counter-screen; DNA fluorescent intercalator displacement, fluorescence; inhibition, % at 7.9 µM; hit rate 0.17% among 290,000; in the data active means inhibition above about 37%;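 further: 0% = vehicle and 100% = reference compound; higher means more ethidium bromide displaced from hairpin DNA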
RAD52 anneal inh: blocks human RAD52 DNA annealing; P43351; recombinant RAD52 DNA annealing, FRET fluorescence; inhibition, % at 18.7 µM; hit rate 0.46% among 360,000; AID 651710;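 active means every replicate showing at least 50% inhibition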
Neddyl block: inhibitors of human cullin neddylation; P61081+Q13564; TR-FRET cullin neddylation, biochemical; calls only at 25 µM; hit rate 0.58% among 360,000; AID 651699; in the data active means inhibition above about 36%
RAD54 branch: inhibitors of human RAD54 branch migration; Q92698; RAD54 Holliday junction branch migration, FAM/BHQ fluorescence; inhibition, % at 10.4 µM; hit rate 0.14% among 360,000; AID 602329;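 active means mean normalized replicate activity at least 40 and at least half of replicates scoring 40 or more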;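 further: 0% = median of neutral control wells and 100% = median of positive control wells; inhibitors cause a drop in the FAM fluorescence signal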
Apaf-1 inh conf: Apaf-1 inhibition, single-dose confirmed; shares compounds with Apaf1 inhib; hit rate 25% among 1,800; inhibition, % at 20 µM; reconstituted apoptosome, caspase-3 DEVD-Rh110 fluorescence;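 active means mean inhibition of at least 40% at 20 µM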;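 further: plate controls were DMSO wells for no effect and DEVD-CHO caspase inhibitor control wells for full effect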
Rh110 quench: Rh110 signal interference in Apaf-1 inhibitor counter-screen; shares compounds with Apaf1 inhib; activation (fluorescence interference), % at 20 µM; Rh110 fluorescence interference, quenched caspase reaction; AID 504615; 1,800 tested, under 10 active;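 active means signal rise of 40% or more at 20 µM, treated as a fluorescence artifact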
Fluor interf inh: counter-screen for Apaf-1 inhibitors: fluorescence interference, dose response. fluorescence interference counterscreen, Apaf-1 assay format. 460 tested, under 10 active. shares compounds with Apaf1 inhib. IC50, µM; call rule not given here
* = called active by the depositor; i = inactive; . = not tested or not shown; + = active, no number.

SMILES	Apaf1 inhib	UBC13 inh	FID counter	RAD52 anneal inh	Neddyl block	RAD54 branch	Apaf-1 inh conf	Rh110 quench	others
O=Cc1cccc(Oc2ncccn2)c1	0	5	-2	-17	i	0	.	.
CCCCCCSc1ccc(-c2nc3cnccn3c2NCCCC)cc1	56*	37	.	-51	i	-12	30	23
CCOC(=O)N1CCN(C2=C(NS(=O)(=O)c3ccc(NC(C)=O)cc3)C(=O)c3ccccc3C2=O)CC1	83*	-86	7	-12	i	-6	25	11
COc1ccc2c3c(n(C)c2c1)[C@H](CO)N(C(=O)NC(C)C)CC31CCN(CC2CC2)CC1	.	.	.	-2	.	.	.	.
O=C(Cc1ccccc1)NC1(O)C(=O)c2ccccc2C1=O	85*	-21	-3	8	i	0	69*	7	Fluor interf inh=>100
CC(C)NC(=O)N(C)C[C@@H]1Oc2cc(-c3cncnc3)ccc2S(=O)(=O)N([C@@H](C)CO)C[C@H]1C	.	.	.	-6	.	1	.	.
COc1ccc(-c2csc(NC(=O)c3cccc(N4C(=O)CCC4=O)c3)n2)cc1OC	-7	21	.	-14	i	10	.	.
C/C=C/c1ccc([C@H]2[C@@H](CO)N(CC3CC3)C23CN(S(C)(=O)=O)C3)cc1	.	.	.	-30	.	.	.	.
C[C@H](CO)N1C[C@H](C)[C@@H](CN(C)Cc2ccc3c(c2)OCO3)Oc2c(NS(=O)(=O)c3ccc(F)cc3)cccc2C1=O	.	.	.	1	.	5	.	.
COc1ccc(NC(=O)N(C)C[C@H]2Oc3ccc(NC(=O)CCCN(C)C)cc3C(=O)N([C@H](C)CO)C[C@H]2C)cc1	.	.	.	-9	.	10	.	.
CN(C)c1ccc(/C=N/NC(=O)CNC(=O)/C=C/c2ccccc2)cc1	-3	2	-26	-28	i	10	.	.
CCC(=O)Nc1ccc2c(c1)OC[C@H](C)N(Cc1cccnc1)C[C@H](C)[C@H](OC)CN(C)C2=O	.	.	.	4	.	-3	.	.
Cc1ccc(-c2ccc(/C=N\NC(=O)C3C(=O)NCC3c3ccccc3)o2)cc1Cl (stereo not drawn)	43*	-2	-14	.	i	-3	35	14
O=C(COc1ccccc1)NCC(=O)N/N=C/c1ccccc1	3	5	-11	.	i	.	.	.
Cc1cccc(N2CCN(C(=O)c3cc4cc(F)ccc4[nH]3)CC2)c1C	42*	-7	-16	-14	i	1	27	5
CC(C)[n+]1ccn(C2=C([O-])c3ccccc3C(=O)/C2=N\S(=O)(=O)c2ccccc2)c1	46*	-58	5	-4	i	.	68*	3	Fluor interf inh=>100
CCN1C(=NCCc2ccc(Br)cc2)N[C@@H](c2ccccc2)[C@H](C(=O)OC)[C@H]1C	45*	31	.	20	i	0	12	2
CC1=NN(c2ccccc2)C(=O)/C1=C\N(O)c1ccccc1	71*	-42	3	-5	i	-6	30	2
C[C@H](CO)N1C[C@H](C)[C@H](CN(C)Cc2ccc(-c3ccccc3)cc2)Oc2ccc(NC(=O)Cc3ccccc3)cc2CC1=O	.	.	.	-19	.	2	.	.
Cc1ccc2c(c1)c1ccc3c(c1n2C)C(=O)C=CC3=O	57*	-25	-5	-11	.	-10	40*	2	Fluor interf inh=>100
O=[N+]([O-])c1cccc(C=Nc2cccc3ccccc23)c1O	93*	-95	8	-13	i	1	44*	8	Fluor interf inh=>100
O=[N+]([O-])c1ccc(O)c(C=Nc2cccc3ccccc23)c1	88*	-91	1	-11	i	-5	14	-4
CCCC(=O)Nc1ccc2c(c1)OC[C@H](C)N(Cc1ccncc1)C[C@H](C)[C@H](OC)CN(C)C2=O	.	.	.	7	.	-6	.	.
COc1ccc(CN(C)C[C@H]2Oc3c(NC(=O)NC4CCCCC4)cccc3C(=O)N([C@@H](C)CO)C[C@H]2C)cc1	.	.	.	14	.	-7	.	.
Cc1ccc(-n2nc3ccc(N)cc3n2)cc1C	80*	-23	-3	-3	.	-6	29	1
SMILES	Apaf1 inhib	UBC13 inh	FID counter	RAD52 anneal inh	Neddyl block	RAD54 branch	Apaf-1 inh conf	Rh110 quench	others
CCOc1ccc(C(c2c(C)[nH][nH]c2=O)c2c(C)[nH][nH]c2=O)cc1OC	21	-11	-4	.	i	12	.	.
O=C(c1ccncc1)N1CC(=O)N2[C@H](CO)[C@H](c3ccc(/C=C/c4ccccc4)cc3)[C@@H]2C1	.	.	.	-20	.	.	.	.
CS(=O)(=O)Nc1ccc2c(c1)[C@@H]1C[C@@H](CC(=O)NCC3CC3)O[C@H](CO)[C@@H]1O2	.	.	.	1	.	12	.	.
CC(=O)N1CCOc2ccc(S(=O)(=O)N(C)c3ccc(C)cc3)cc21	40*	-4	-29	-14	i	-3	11	0
Oc1c(Br)cc(Br)cc1C=Nc1cccc2ncccc12	97*	-42	.	-12	+	-2	56*	6	Fluor interf inh=>100
O=C(C[C@@H]1CC[C@@H](NC(=O)c2ccncc2)[C@H](CO)O1)NCC1CCCCC1	.	.	.	-7	.	1	.	.
CC(=O)Nc1ccc(NC2=C/C(=N/S(=O)(=O)c3cccs3)c3ccccc3C2=O)cc1	90*	-79	6	-4	i	.	94*	-5	Fluor interf inh=>100
